Measured values reported in ChEMBL document CHEMBL4145441, “Discovery of N-(5-((5-chloro-4-((2-(isopropylsulfonyl)phenyl)amino)pyrimidin-2-yl)amino)-4-methoxy-2-(4-methyl-1,4-diazepan-1-yl)phenyl)acrylamide (CHMFL-ALK/EGFR-050) as a potent ALK/EGFR dual kinase inhibitor capable of overcoming a variety of ALK/EGFR associated drug resistant mutants in NSCLC” (Eur J Med Chem, 2017).
Active and inactive are the calls of the source. No cut-off for these calls is given here.

Tests used:
[1] = molecular target: Epidermal growth factor receptor (Homo sapiens, UniProt P00533, L858R/T790M); assay: Inhibition of recombinant human GST-tagged EGFR L858R/T790M mutant expressed in Baculovirus expression system using Tyr 4 peptide as substrate after 1 hr in presence of ATP by Z-LYTE assay
[2] = molecular target: ALK tyrosine kinase receptor (Homo sapiens, UniProt Q9UM73, F1174L); assay: Inhibition of recombinant human N-terminal GST/His6-fused ALK F1174L mutant expressed in Sf9 insect cells using Tyr 1 peptide as substrate after 1 hr by Z-LYTE assay
ALK tyrosine kinase receptor (Homo sapiens, UniProt Q9UM73, F1174L), sequence (Q9UM73 19-1620 F1174L limits assumed): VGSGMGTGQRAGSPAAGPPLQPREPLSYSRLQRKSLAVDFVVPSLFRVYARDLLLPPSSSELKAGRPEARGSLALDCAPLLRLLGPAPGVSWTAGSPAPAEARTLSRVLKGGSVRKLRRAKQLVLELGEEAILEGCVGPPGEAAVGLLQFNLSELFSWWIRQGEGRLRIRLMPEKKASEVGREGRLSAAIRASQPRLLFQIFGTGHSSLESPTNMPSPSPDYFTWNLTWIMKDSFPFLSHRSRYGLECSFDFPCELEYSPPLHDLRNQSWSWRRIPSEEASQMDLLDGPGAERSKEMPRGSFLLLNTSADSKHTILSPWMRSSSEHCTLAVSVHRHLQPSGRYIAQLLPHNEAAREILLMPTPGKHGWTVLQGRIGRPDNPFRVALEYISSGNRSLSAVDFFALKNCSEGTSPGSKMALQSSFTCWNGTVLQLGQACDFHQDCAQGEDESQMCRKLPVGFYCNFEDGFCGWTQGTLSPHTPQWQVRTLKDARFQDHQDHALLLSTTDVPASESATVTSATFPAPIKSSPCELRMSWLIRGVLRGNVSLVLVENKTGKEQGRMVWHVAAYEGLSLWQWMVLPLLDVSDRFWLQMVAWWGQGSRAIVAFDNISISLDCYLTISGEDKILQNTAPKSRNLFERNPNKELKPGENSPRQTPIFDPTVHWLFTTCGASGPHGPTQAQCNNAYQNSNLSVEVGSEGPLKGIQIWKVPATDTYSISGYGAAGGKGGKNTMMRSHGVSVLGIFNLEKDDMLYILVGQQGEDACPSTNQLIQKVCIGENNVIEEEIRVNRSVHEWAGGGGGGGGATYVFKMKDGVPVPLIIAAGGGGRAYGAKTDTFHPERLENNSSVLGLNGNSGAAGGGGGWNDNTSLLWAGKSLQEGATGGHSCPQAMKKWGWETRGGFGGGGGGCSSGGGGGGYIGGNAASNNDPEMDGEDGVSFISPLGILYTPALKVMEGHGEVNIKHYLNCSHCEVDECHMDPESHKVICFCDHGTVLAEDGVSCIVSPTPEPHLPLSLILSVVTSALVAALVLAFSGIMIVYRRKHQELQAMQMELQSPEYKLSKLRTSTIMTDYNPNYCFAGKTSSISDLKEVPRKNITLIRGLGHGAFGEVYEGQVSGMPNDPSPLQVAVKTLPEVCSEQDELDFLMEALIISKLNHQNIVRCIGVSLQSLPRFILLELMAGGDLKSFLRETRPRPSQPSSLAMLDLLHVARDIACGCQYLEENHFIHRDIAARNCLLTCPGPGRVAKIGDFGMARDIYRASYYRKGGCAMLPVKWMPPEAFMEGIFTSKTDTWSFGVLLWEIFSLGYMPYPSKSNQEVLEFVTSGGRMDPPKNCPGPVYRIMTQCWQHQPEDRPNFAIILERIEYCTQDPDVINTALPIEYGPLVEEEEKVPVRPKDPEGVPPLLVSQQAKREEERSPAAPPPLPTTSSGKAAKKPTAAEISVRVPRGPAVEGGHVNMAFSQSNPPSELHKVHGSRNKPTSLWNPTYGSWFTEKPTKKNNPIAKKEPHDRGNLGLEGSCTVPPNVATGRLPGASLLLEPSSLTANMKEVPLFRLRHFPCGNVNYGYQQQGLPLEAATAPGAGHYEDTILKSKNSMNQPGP

[3] = molecular target: ALK tyrosine kinase receptor (Homo sapiens, UniProt Q9UM73, C1156Y); assay: Inhibition of recombinant human N-terminal GST/His6-fused ALK C1156Y mutant expressed in Sf9 insect cells using Tyr 1 peptide as substrate after 1 hr by Z-LYTE assay
ALK tyrosine kinase receptor (Homo sapiens, UniProt Q9UM73, C1156Y), sequence (Q9UM73 19-1620 C1156Y limits assumed): as the sequence (Q9UM73 19-1620 F1174L limits assumed) above, with C1138Y, L1156F counted along it

[4] = Antiproliferative activity against mouse BAF3 cells after 72 hrs by CellTiter-Glo assay; format: cell-based
[5] = test system: Epidermal growth factor receptor (Homo sapiens), P00533 [T790M]; assay: Inhibition of TEL-fused EGFR T790M mutant (unknown origin) expressed in mouse BAF3 cells assessed as decrease in cell proliferation after 72 hrs by CellTiter-Glo assay; format: cell-based
PC-9 [6] = assay: Antiproliferative activity against human PC9 cells harboring EGFR del19 mutant after 72 hrs by CellTiter-Glo assay; format: functional; conditions: PC-9, 72 h
HCC827 = assay: Antiproliferative activity against human HCC827 cells harboring EGFR del19 mutant after 72 hrs by CellTiter-Glo assay; format: functional; conditions: HCC827, 72 h
NCI-H2122 = assay: Antiproliferative activity against human NCI-H2122 cells harboring wild-type EGFR after 72 hrs by CellTiter-Glo assay; format: functional; conditions: NCI-H2122, 72 h
NCI-H3122 [7] = assay: Antiproliferative activity against human NCI-H3122 cells harboring EML4-fused ALK varian1 after 72 hrs by CellTiter-Glo assay; format: functional; conditions: NCI-H3122, 72 h
How it was run: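 Antiproliferative GI50 against H1975 and H3122 cells; each GI50 value obtained from triplicate testing.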

[8] = AUC (0 to t) in Sprague-Dawley rat at 1 mg/kg, iv; format: ADME, organism-based; conditions: in vivo
How it was run: (§1)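 Rats dosed once intravenously at 1 mg/kg or orally at 10 mg/kg. Plasma exposure parameters derived: AUC0-t, AUC0-∞, MRT(0-t), Cmax, Tmax, T1/2 and oral bioavailability (F%). Values reported as mean ± spread.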

[9] = Cmax in Sprague-Dawley rat at 1 mg/kg, iv; format: ADME, organism-based; parameters: dose 1 mg/kg, route intravenous; conditions: in vivo; how it was run: as §1
[10] = Half life in Sprague-Dawley rat at 1 mg/kg, iv; format: ADME, organism-based; conditions: in vivo; how it was run: as §1
[11] = Oral bioavailability in Sprague-Dawley rat at 10 mg/kg; format: ADME, organism-based; conditions: in vivo
How it was run: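 Pharmacokinetics in rats given a single dose either intravenously at 1 mg/kg or orally at 10 mg/kg. Plasma parameters derived include AUC0-t, AUC0-∞, MRT(0-t), Cmax, Tmax, T1/2 and oral F (%).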

[12] = AUC (0 to t) in Sprague-Dawley rat at 10 mg/kg, po; format: ADME, organism-based; conditions: in vivo; how it was run: as §1
[13] = AUC (0 to infinity) in Sprague-Dawley rat at 10 mg/kg, po; format: ADME, organism-based; parameters: dose 10 mg/kg, route oral, time infinity; conditions: in vivo; how it was run: as §1
[14] = molecular target: T1, Epidermal growth factor receptor (Homo sapiens, UniProt P00533); assay: Inhibition of EGFR phosphorylation at Y1068 in human PC9 cells at 30 nM after 4 hrs by immunoblotting method; format: cell-based
T1 sequence (P00533 whole entry): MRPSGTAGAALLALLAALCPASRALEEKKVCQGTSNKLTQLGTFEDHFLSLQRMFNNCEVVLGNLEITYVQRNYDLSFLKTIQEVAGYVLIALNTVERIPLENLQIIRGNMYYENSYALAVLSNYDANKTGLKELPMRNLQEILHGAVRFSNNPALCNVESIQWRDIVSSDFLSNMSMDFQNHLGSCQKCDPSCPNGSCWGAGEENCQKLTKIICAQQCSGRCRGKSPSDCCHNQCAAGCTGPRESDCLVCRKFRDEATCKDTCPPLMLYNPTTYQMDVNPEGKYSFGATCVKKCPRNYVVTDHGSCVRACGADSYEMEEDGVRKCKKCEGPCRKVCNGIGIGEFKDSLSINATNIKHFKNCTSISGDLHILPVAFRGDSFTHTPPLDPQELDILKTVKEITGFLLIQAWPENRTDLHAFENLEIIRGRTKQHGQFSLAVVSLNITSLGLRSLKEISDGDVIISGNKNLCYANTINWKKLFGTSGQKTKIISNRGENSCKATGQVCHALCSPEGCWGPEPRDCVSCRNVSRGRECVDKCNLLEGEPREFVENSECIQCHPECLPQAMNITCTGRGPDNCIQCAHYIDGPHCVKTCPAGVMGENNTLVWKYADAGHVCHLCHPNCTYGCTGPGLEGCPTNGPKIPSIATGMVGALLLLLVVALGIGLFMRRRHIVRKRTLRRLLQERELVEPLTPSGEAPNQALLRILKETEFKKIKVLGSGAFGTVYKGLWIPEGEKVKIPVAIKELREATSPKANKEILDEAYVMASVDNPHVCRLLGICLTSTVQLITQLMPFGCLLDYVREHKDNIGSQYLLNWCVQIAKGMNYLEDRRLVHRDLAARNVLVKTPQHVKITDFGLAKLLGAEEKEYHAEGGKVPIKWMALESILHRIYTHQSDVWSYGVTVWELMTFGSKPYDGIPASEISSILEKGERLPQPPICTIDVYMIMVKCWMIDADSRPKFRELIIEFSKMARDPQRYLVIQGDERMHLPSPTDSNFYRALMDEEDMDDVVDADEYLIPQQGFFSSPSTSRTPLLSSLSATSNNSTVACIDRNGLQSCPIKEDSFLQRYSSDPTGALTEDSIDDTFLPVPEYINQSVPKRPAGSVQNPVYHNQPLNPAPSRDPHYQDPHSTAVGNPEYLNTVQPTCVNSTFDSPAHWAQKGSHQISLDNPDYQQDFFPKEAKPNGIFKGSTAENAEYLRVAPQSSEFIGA

[15] = molecular target: T1, Epidermal growth factor receptor; assay: Inhibition of EGFR in human A549 cells assessed as reduction in EGF-induced STAT3 phosphorylation at Tyr705 residue up to 3 uM after 4 hrs by immunoblotting method; format: cell-based
[16] = molecular target: T1, Epidermal growth factor receptor; assay: Inhibition of EGFR in human A549 cells assessed as reduction in EGF-induced AKT phosphorylation at Thr308 residue up to 3 uM after 4 hrs by immunoblotting method; format: cell-based
[17] = molecular target: T1, Epidermal growth factor receptor; assay: Inhibition of EGFR in human A549 cells assessed as reduction in EGF-induced P70S6K phosphorylation at Thr389 residue up to 3 uM after 4 hrs by immunoblotting method; format: cell-based
[18] = molecular target: T2, ALK tyrosine kinase receptor (Homo sapiens, UniProt Q9UM73); assay: Inhibition of ALK phosphorylation at Tyr1604 residue in human NCI-H3122 cells harboring EML4-fused ALK at 100 nM after 2 hrs by immunoblot method; format: cell-based
T2 sequence (Q9UM73 19-1620 limits assumed): as the sequence (Q9UM73 19-1620 F1174L limits assumed) above, with L1156F counted along it

[19] = molecular target: T2, ALK tyrosine kinase receptor; assay: Inhibition of ALK in human NCI-H3122 cells harboring EML4-fused ALK assessed as reduction in ALK-induced ERK phosphorylation at Thr202/Tyr204 residues up to 3 uM after 2 hrs by immunoblot method; format: cell-based
PC-9 [20] = assay: Cell cycle arrest in human PC9 cells assessed as accumulation at G0/G1 phase at 0.03 to 1 uM after 24 hrs by propidium iodide/RNase staining-based flow cytometry; format: functional
NCI-H3122 [21] = assay: Induction of apoptosis in human NCI-H3122 cells assessed as increase in cleaved PARP expression level at 300 nM after 24 hrs by Western blot method; format: functional, cell-based
NCI-H3122 [22] = assay: Antitumor activity against human NCI-H3122 cells xenografted in nu/nu mouse assessed as tumor growth inhibition at 10 mg/kg, po qd administered for 28 days; format: functional; conditions: 672 h, read-out: TGI
NCI-H3122 [23] = assay: Antitumor activity against human NCI-H3122 cells xenografted in po dosed nu/nu mouse assessed as decrease in cell proliferation administered for 28 days by Ki67 staining-based immunohistochemical analysis; format: functional, organism-based
NCI-H3122 [24] = assay: Induction of apoptosis in human NCI-H3122 cells xenografted in po dosed nu/nu mouse administered for 28 days by DAB-chromogen-based TUNEL assay; format: functional, organism-based
[25] = test system: ALK tyrosine kinase receptor (Homo sapiens), Q9UM73 [C1156Y]
ALK tyrosine kinase receptor (Homo sapiens), Q9UM73 [C1156Y], sequence (Q9UM73 whole entry C1156Y, looked up): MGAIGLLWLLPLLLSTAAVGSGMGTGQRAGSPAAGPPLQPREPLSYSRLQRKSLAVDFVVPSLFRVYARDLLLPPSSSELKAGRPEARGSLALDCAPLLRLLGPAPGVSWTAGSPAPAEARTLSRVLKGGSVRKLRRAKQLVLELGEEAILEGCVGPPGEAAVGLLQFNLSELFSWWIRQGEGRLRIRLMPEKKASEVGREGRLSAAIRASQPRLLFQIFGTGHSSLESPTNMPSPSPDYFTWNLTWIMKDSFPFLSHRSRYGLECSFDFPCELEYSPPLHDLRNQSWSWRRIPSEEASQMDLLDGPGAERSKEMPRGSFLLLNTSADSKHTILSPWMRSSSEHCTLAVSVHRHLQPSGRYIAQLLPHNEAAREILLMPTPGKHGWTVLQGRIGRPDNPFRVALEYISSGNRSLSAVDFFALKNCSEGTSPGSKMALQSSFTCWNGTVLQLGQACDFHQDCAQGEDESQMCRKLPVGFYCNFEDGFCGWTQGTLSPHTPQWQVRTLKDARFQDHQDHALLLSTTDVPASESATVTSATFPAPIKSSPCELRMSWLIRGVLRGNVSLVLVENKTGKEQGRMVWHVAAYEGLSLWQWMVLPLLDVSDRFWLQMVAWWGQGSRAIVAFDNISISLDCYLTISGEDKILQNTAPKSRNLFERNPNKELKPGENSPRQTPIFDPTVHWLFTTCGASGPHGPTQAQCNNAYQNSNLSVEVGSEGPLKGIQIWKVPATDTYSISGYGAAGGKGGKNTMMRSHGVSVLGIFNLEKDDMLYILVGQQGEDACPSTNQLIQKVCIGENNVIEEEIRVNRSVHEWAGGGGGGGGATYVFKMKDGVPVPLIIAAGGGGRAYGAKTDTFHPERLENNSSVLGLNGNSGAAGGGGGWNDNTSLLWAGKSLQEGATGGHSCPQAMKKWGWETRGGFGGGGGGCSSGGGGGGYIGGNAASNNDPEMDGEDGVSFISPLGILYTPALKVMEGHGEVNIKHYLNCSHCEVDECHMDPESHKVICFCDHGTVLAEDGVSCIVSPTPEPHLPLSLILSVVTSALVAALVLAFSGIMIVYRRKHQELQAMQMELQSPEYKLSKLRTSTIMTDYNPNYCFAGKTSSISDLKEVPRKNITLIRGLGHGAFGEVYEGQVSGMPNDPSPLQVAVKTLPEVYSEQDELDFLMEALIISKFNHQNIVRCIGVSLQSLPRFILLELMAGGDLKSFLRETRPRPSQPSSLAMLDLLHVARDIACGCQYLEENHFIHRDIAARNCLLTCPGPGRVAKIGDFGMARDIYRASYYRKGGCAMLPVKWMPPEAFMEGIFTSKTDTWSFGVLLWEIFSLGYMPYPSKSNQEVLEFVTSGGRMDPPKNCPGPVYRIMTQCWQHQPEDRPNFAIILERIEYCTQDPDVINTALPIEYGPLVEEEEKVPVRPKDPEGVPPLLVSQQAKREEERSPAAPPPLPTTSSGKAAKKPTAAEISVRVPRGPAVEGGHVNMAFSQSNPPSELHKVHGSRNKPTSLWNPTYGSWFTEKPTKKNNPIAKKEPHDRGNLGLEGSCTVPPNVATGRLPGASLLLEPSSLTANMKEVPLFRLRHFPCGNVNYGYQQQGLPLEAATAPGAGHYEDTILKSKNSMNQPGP

[26] = test system: ALK tyrosine kinase receptor (Homo sapiens), Q9UM73 [G1202R]
ALK tyrosine kinase receptor (Homo sapiens), Q9UM73 [G1202R], sequence (Q9UM73 whole entry G1202R): as the sequence (Q9UM73 whole entry C1156Y, looked up) above, with Y1156C, G1202R counted along it

NCI-H1975 [27] = assay: Induction of apoptosis in human NCI-H1975 cells xenografted in po dosed nu/nu mouse administered for 21 days by DAB-chromogen-based TUNEL assay
Mus musculus = assay: Toxicity in nu/nu mouse xenografted with human NCI-H1975 cells assessed as change in body weight at 10 to 40 mg/kg, po qd administered for 21 days; conditions: in vivo, 504 h
NCI-H1975 [28] = assay: Antitumor activity against human NCI-H1975 cells xenografted in nu/nu mouse assessed as tumor growth inhibition at 40 mg/kg, po qd administered for 21 days; conditions: 504 h, read-out: TGI
NCI-H1975 [29] = assay: Antitumor activity against human NCI-H1975 cells xenografted in nu/nu mouse assessed as tumor weight at 10 mg/kg, po qd administered for 21 days (reference value: 6.05g)

C=CC(=O)Nc1cc(Nc2ncc(Cl)c(Nc3ccccc3S(=O)(=O)C(C)C)n2)c(OC)cc1N1CCCN(C)CC1
IC50 [1]: 3.6 nM
IC50 [2]: 0.92 nM
IC50 [3]: 1 nM
GI50 at 72 h [4]: 1200 nM
GI50 [5]: 8 nM
GI50 (PC-9 [6]): 15 nM
GI50 (HCC827): 6.2 nM
GI50 (NCI-H2122): 1800 nM
GI50 (NCI-H3122 [7]): < 0.3 nM
AUC(0-t) [8]: 707 ng·h/mL
Cmax [9]: 1490 ng/mL
half-life [10]: 59.5 min
bioavailability [11]: 16.1%
AUC(0-t) [12]: 1140 ng·h/mL
AUC(0-inf) [13]: 1300 ng·h/mL
inhibition [14]: Active
inhibition [15]: inactive
inhibition [16]: inactive
inhibition [17]: inactive
inhibition [18]: Active
inhibition [19]: Active
Activity (PC-9 [20]): Active
Activity (NCI-H3122 [21]): Active
inhibition in vivo at 10 mg/kg (NCI-H3122 [22]): 10.8%
Activity (NCI-H3122 [23]): Dose-dependent effect
Activity (NCI-H3122 [24]): Dose-dependent effect
GI50 [25]: 6.9 nM
GI50 [26]: 460 nM
Activity (NCI-H1975 [27]): Dose-dependent effect
Activity (Mus musculus): Non-Toxic
inhibition in vivo at 40 mg/kg (NCI-H1975 [28]): 99%
Activity (NCI-H1975 [29]): 1.58 g
